ChEMBL document CHEMBL5331127, “Discovery of ARD-2051 as a Potent and Orally Efficacious Proteolysis Targeting Chimera (PROTAC) Degrader of Androgen Receptor for the Treatment of Advanced Prostate Cancer” (J Med Chem, 2023)
Activity calls are given as the source filed them. The rule behind the calls is not given here.

Columns and labels:
[1] = Drug concentration in ICR mouse plasma at 10 mg/kg, po measured after 24 hrs; type: ADME, organism-based
Outline: (§1)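 Mice given a single 10 mg/kg dose by oral gavage, 3 mice per time point. Plasma drug levels measured at 1, 3, 6 and 24 h; mean ± SD reported.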

[2] = Half life in Sprague-Dawley rat at 1 mg/kg, iv measured upto 24 hrs by LC-MS/MS analysis; type: ADME, organism-based; settings: in vivo
Outline: (§2)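 Male ICR mice (2 mg/kg), male SD rats (1 mg/kg) or male Beagle dogs (1 mg/kg) given a single intravenous dose in 10% PEG400 + 90% PBS adjusted to pH 8.0 with NaOH.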

[3] = Clearance in ICR mouse at 2 mg/kg, iv measured upto 24 hrs by LC-MS/MS analysis; type: ADME, organism-based; settings: in vivo; outline: as §2
[4] = Plasma protein binding in rat at 1 uM after 5 hrs by equilibrium dialysis based LC-MS/MS analysis; type: ADME, cell-free
Outline: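 Equilibrium dialysis of pooled plasma of each species spiked at 1 μM against 0.1 M sodium phosphate, pH 7.4. 5 h at 37 °C with shaking at 60 rpm. Both sides matrix-matched, ACN/IS quench, LC/MS. % bound = 100 − (buffer/plasma peak-area ratio × 100); recovery also calculated. Warfarin as reference.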

[5] = AUC(0 to t) in ICR mouse at 2 mg/kg, iv measured upto 24 hrs by LC-MS/MS analysis; type: ADME, organism-based; parameters: time < 24 hrs, dose 2 mg/kg, route iv; settings: in vivo; outline: as §2
[6] = Half life in Beagle dog at 1 mg/kg, iv measured upto 24 hrs by LC-MS/MS analysis; type: ADME, organism-based, Canis lupus familiaris; settings: in vivo; outline: as §2
[7] = Drug concentration in ICR mouse plasma at 10 mg/kg, po measured after 1 hr; type: ADME, organism-based; outline: as §1
[8] = Volume of distribution at steady state in Sprague-Dawley rat at 1 mg/kg, iv measured upto 24 hrs by LC-MS/MS analysis; type: ADME, organism-based; settings: in vivo
Cytochrome P450 2C9 = Cytochrome P450 2C9 (Homo sapiens, UniProt P11712); assay: Inhibition of CYP2C9 in human liver microsomes preincubated for 5 mins followed by NADPH addition and measured after 10 mins by LC/MS analysis; type: ADME, Microsome
Sequence of Cytochrome P450 2C9 (P11712 whole entry): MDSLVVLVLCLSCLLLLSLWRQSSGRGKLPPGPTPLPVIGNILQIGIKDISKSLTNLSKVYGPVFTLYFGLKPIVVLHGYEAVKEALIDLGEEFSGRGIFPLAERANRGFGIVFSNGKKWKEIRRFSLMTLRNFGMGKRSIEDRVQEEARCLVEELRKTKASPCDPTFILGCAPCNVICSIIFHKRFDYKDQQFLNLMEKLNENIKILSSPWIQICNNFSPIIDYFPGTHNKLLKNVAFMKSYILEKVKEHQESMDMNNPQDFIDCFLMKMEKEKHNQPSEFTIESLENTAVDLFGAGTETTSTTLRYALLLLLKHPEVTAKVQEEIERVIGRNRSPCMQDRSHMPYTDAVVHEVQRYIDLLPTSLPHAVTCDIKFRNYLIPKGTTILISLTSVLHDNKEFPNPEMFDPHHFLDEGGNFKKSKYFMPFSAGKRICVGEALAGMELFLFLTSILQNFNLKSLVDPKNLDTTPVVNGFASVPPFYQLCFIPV

[9] = Drug concentration in CB17 SCID mouse tumor xenografted with human VCaP cells at 12.5 mg/kg, po measured after 6 hrs by LC-MS/MS analysis; type: ADME, organism-based, Neoplasm; settings: read-out: Ct
Outline: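 SCID mice bearing one VCaP tumour each given a single oral 12.5 mg/kg dose in 100% PEG200. Plasma and tumour tissue collected at 6 and 24 h, 3 mice per time point. Values are mean ± SD.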

VCaP = assay: Induction of androgen receptor degradation in human VCaP cells at 100 nM pretreated with ARi-12 for 2 hrs followed by compound addition and 3 hrs by Western blot analysis; type: functional, cell-based; settings: time 5.0 hrs
Outline: (§3)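 LNCaP or VCaP cells pretreated 2 h with DMSO, ARi-12 (10 μM), thalidomide (10 μM), MG-132 (3 μM) or MLN4924 (0.5 μM), then given degrader at 100 nM for 3 h. AR measured by Western blot with GAPDH as loading control.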

[10] = Metabolic stability in monkey hepatocytes assessed as half life at 1 uM measured upto 120 mins in presence of NADPH by LC-MS/MS analysis; type: ADME, cell-based, Macaca mulatta, Hepatocyte; settings: rhesus monkey, 2 h
[11] = biological target: T1, Androgen receptor (Homo sapiens) (UniProt P10275); assay: Induction of androgen receptor degradation in human VCaP cells at 0.01 uM after 24 hrs by Western blotting analysis relative to control; type: cell-based
T1 sequence (whole entry): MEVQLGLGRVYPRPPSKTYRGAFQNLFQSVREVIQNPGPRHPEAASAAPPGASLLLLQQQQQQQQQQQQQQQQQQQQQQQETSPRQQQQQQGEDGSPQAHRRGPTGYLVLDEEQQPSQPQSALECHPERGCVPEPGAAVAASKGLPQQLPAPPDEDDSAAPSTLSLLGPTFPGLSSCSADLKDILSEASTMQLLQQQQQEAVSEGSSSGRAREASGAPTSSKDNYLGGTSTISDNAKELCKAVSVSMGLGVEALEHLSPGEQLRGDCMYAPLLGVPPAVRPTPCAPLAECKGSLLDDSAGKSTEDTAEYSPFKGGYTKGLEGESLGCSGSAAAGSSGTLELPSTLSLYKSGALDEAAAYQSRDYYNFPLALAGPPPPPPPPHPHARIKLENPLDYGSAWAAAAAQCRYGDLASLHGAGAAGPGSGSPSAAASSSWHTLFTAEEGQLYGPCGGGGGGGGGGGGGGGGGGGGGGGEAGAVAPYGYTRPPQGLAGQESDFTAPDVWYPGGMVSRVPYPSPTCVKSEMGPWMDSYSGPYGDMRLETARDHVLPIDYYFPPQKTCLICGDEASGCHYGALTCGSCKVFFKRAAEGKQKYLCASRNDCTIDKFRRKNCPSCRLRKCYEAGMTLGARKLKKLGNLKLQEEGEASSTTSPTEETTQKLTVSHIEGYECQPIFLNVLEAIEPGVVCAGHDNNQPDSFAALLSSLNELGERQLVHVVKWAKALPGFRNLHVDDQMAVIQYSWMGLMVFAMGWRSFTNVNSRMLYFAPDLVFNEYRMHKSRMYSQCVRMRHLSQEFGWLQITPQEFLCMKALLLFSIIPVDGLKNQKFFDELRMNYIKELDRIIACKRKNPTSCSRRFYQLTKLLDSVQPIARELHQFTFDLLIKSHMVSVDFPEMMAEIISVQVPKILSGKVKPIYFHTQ
Outline: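 VCaP cells treated for 24 h at 10, 100 or 1000 nM. AR protein measured by Western blotting.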

LNCaP [12] = assay: Induction of androgen receptor degradation in human LNCaP cells at 100 nM pretreated with MLN4924 for 2 hrs followed by compound addition and 3 hrs by Western blot analysis; type: functional, cell-based; settings: time 5.0 hrs; outline: as §3
LNCaP [13] = assay: Growth inhibition in human LNCaP cells incubated for 4 days by WST-8 assay; type: functional, cell-based; settings: 96 h
Mus musculus = assay: In vivo induction of androgen receptor degradation in human VCaP cells xenografted in CB17 SCID mouse at 12.5 mg/kg, po measured upto 24 hrs by […] analysis; type: functional, organism-based
Androgen receptor = biological target: T2, Androgen receptor (Homo sapiens, UniProt P10275); assay: Induction of androgen receptor degradation in human VCaP cells incubated for 24 hrs by Western blot analysis; type: cell-based
T2 sequence (P10275 whole entry): T1 sequence (whole entry)

[14] = Metabolic stability in dog liver microsomes assessed as half life at 1 uM measured upto 45 mins in presence of NADPH by LC-MS/MS analysis; type: ADME, Canis lupus familiaris, Microsome; settings: 0.75 h
Outline: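 Pooled liver microsomes from each species: 1 μM compound with 0.5 mg/mL microsomes and 1.7 mM NADPH in 0.1 M K-phosphate, pH 7.4, 5 mM MgCl2, 37 °C. Sampled at 0, 5, 10, 15, 30 and 45 min with cold ACN quench. No-NADPH incubation as negative control; ketanserin as positive control. LC-MS/MS; half-life from ln(remaining) versus time.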

LNCaP [15] = assay: Induction of androgen receptor degradation in human LNCaP cells at 100 nM pretreated with ARi-12 for 2 hrs followed by compound addition and 3 hrs by Western blot analysis; type: functional, cell-based; settings: time 5.0 hrs; outline: as §3

What does the source list for `C[C@H]1CC2(CCN(c3ccc(C(=O)N4CCN(C5CN(c6ccc7c(c6)C(=O)N(C6CCC(=O)NC6=O)C7=O)C5)CC4)cc3)CC2)CN1c1ccc(C#N)c(Cl)c1` (some centres undefined)?
concentration at 24 h [1]: 77 ng/mL; t1/2 [2]: 2.1 h; clearance [3]: 3.7 mL/min/kg; PPB [4]: 99.1%; AUCt [5]: 8850 ng·h/mL; t1/2 [6]: 8.9 h; concentration at 1 h [7]: 495 ng/mL; Vdss [8]: 1.3 L/kg; IC50 (Cytochrome P450 2C9): > 10000 nM; concentration at 6 h [9]: 946 ng/mL; Activity (VCaP): inactive; t1/2 [10]: > 2 h; Activity [11]: > 95%; Activity (LNCaP [12]): inactive; IC50 (LNCaP [13]): 13 nM; Activity (Mus musculus): Active; EC50 (Androgen receptor): 0.6 nM; t1/2 [14]: > 1 h; Activity (LNCaP [15]): inactive
